# Measurements: ChEMBL document CHEMBL1122064, “Synthesis and biological evaluation of 17-[131I]iodo-9-telluraheptadecanoic acid, a potential imaging agent” (J Med Chem, 1982)
# Assays:
# [1] = tested on: Rattus norvegicus; assay: Distribution of radioactivity in liver of Fischer 344 female rat after 7 of days intravenous administration; type: ADME, organism-based; details: in vivo
# Method in brief: (§1)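 Female Fischer 344 rats, 10-12 weeks old, 170-200 g, fed ad libitum. The 131I-labelled fatty acid was dissolved in absolute ethanol, added dropwise to stirred 6% bovine serum albumin at 40 °C (final ethanol 10%), filtered, and injected into a lateral tail vein under ether anaesthesia. Organs were excised, rinsed, blotted and weighed, then counted by Ge(Li) analyzer as percent injected dose/g.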
# [2] = tested on: Rattus norvegicus; assay: Distribution of radioactivity in lungs of Fischer 344 female rat after 10 min of intravenous administration; type: ADME, organism-based, Lung; details: in vivo; method in brief: as §1
# [3] = tested on: Rattus norvegicus; assay: Distribution of radioactivity in lungs of Fischer 344 female rat after 24 hr of intravenous administration; type: ADME, organism-based, Lung; details: in vivo; method in brief: as §1
# [4] = tested on: Rattus norvegicus; assay: Distribution of radioactivity in lungs of Fischer 344 female rat after 2 hr of intravenous administration; type: ADME, organism-based, Lung; details: in vivo; method in brief: as §1
# [5] = tested on: Rattus norvegicus; assay: Distribution of radioactivity in lungs of Fischer 344 female rat after 2 min of intravenous administration; type: ADME, organism-based, Lung; details: in vivo; method in brief: as §1
# [6] = tested on: Rattus norvegicus; assay: Distribution of radioactivity in lungs of Fischer 344 female rat after 30 min of intravenous administration; type: ADME, organism-based, Lung; details: in vivo, 0.5 h
# Method in brief: (§2)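 Female Fischer 344 rats, 10-12 weeks, 170-200 g, fed ad libitum. The labelled fatty acid was given in 6% bovine serum albumin via a lateral tail vein under ether anaesthesia. Rats were killed by CO2 anaesthesia and cervical fracture; organs were excised, rinsed, blotted, weighed and counted by Ge(Li) analyzer. Results are mean percent injected dose/g with range.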
# [7] = tested on: Rattus norvegicus; assay: Distribution of radioactivity in lungs of Fischer 344 female rat after 4 days of intravenous administration; type: ADME, organism-based, Lung; details: in vivo, 96 h; method in brief: as §1
# [8] = tested on: Rattus norvegicus; assay: Distribution of radioactivity in lungs of Fischer 344 female rat after 60 min of intravenous administration; type: ADME, organism-based, Lung; details: in vivo, 1 h; method in brief: as §2
# [9] = tested on: Rattus norvegicus; assay: Distribution of radioactivity in lungs of Fischer 344 female rat after 6 hr of intravenous administration; type: ADME, organism-based, Lung; details: in vivo; method in brief: as §1
# [10] = tested on: Rattus norvegicus; assay: Distribution of radioactivity in lungs of Fischer 344 female rat after 7 days of intravenous administration; type: ADME, organism-based, Lung; details: in vivo, 168 h; method in brief: as §1
# [11] = tested on: Rattus norvegicus; assay: Distribution of radioactivity in heart of Fischer 344 female rat after 2 hr of intravenous administration; type: ADME, organism-based; details: in vivo
# Method in brief: (§3)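 Female Fischer 344 rats (10-12 weeks, 170-200 g) with food and water ad libitum. The 131I-labelled fatty acid was taken up in ethanol, added dropwise to stirred 6% BSA at 40 °C (final ethanol 10%), filtered, and injected into a lateral tail vein under ether. Rats were CO2-anaesthetised and killed; organs were excised, rinsed, blotted, weighed and Ge(Li)-counted. Results are mean (range) % injected dose/g.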
# [12] = tested on: Rattus norvegicus; assay: Distribution of radioactivity in heart of Fischer 344 female rat after 30 min of intravenous administration; type: ADME, organism-based; details: in vivo, 0.5 h
# [13] = tested on: Rattus norvegicus; assay: Distribution of radioactivity in heart of Fischer 344 female rat after 4 day of intravenous administration; type: ADME, organism-based; details: in vivo, 96 h; method in brief: as §3
# [14] = tested on: Rattus norvegicus; assay: Distribution of radioactivity in heart of Fischer 344 female rat after 60 min of intravenous administration; type: ADME, organism-based; details: in vivo, 1 h
# [15] = tested on: Rattus norvegicus; assay: Distribution of radioactivity in heart of Fischer 344 female rat after 6 hr of intravenous administration; type: ADME, organism-based; details: in vivo; method in brief: as §3
# [16] = tested on: Rattus norvegicus; assay: Distribution of radioactivity in heart of Fischer 344 female rat after 7 days of intravenous administration; type: ADME, organism-based; details: in vivo, 168 h; method in brief: as §3
# [17] = tested on: Rattus norvegicus; assay: Distribution of radioactivity in kidneys of Fischer 344 female rat after 10 min of intravenous administration; type: ADME, organism-based, Kidney; details: in vivo; method in brief: as §3
# [18] = tested on: Rattus norvegicus; assay: Distribution of radioactivity in kidneys of Fischer 344 female rat after 24 hr of intravenous administration; type: ADME, organism-based, Kidney; details: in vivo; method in brief: as §3
# [19] = tested on: Rattus norvegicus; assay: Distribution of radioactivity in kidneys of Fischer 344 female rat after 2 hr of intravenous administration; type: ADME, organism-based, Kidney; details: in vivo; method in brief: as §3
# [20] = tested on: Rattus norvegicus; assay: Distribution of radioactivity in Thyroid of Fischer 344 female rat after 6 hr of intravenous administration; type: ADME, organism-based; details: in vivo; method in brief: as §3
# [21] = tested on: Rattus norvegicus; assay: Distribution of radioactivity in Thyroid of Fischer 344 female rat after 7 days of intravenous administration; type: ADME, organism-based; details: in vivo, 168 h; method in brief: as §3
# [22] = tested on: Rattus norvegicus; assay: Distribution of radioactivity in blood of Fischer 344 female rat after 10 min of intravenous administration; type: ADME, organism-based; details: in vivo; method in brief: as §3
# [23] = tested on: Rattus norvegicus; assay: Distribution of radioactivity in blood of Fischer 344 female rat after 24 hr of intravenous administration; type: ADME, organism-based; details: in vivo; method in brief: as §3
# [24] = tested on: Rattus norvegicus; assay: Distribution of radioactivity in blood of Fischer 344 female rat after 2 min of intravenous administration; type: ADME, organism-based; details: in vivo; method in brief: as §3
# [25] = tested on: Rattus norvegicus; assay: Distribution of radioactivity in blood of Fischer 344 female rat after 30 min of intravenous administration; type: ADME, organism-based; details: in vivo, 0.5 h
# [26] = tested on: Rattus norvegicus; assay: Distribution of radioactivity in blood of Fischer 344 female rat after 4 days of intravenous administration; type: ADME, organism-based; details: in vivo, 96 h; method in brief: as §3
# [27] = tested on: Rattus norvegicus; assay: Distribution of radioactivity in Thyroid of Fischer 344 female rat after 2 min of intravenous administration; type: ADME, organism-based; details: in vivo; method in brief: as §3
# [28] = tested on: Rattus norvegicus; assay: Distribution of radioactivity in Thyroid of Fischer 344 female rat after 30 min of intravenous administration; type: ADME, organism-based; details: in vivo, 0.5 h; method in brief: as §3
# [29] = tested on: Rattus norvegicus; assay: Distribution of radioactivity in Thyroid of Fischer 344 female rat after 4 days of intravenous administration; type: ADME, organism-based; details: in vivo, 96 h; method in brief: as §3
# [30] = tested on: Rattus norvegicus; assay: Distribution of radioactivity in Thyroid of Fischer 344 female rat after 60 min of intravenous administration; type: ADME, organism-based; details: in vivo, 1 h; method in brief: as §3
# [31] = tested on: Rattus norvegicus; assay: Distribution of radioactivity in kidneys of Fischer 344 female rat after 7 days of intravenous administration; type: ADME, organism-based, Kidney; details: in vivo, 168 h; method in brief: as §3
# [32] = tested on: Rattus norvegicus; assay: Distribution of radioactivity in heart of Fischer 344 female rat after 24 hr of intravenous administration; type: ADME, organism-based; details: in vivo; method in brief: as §3
structure (smiles),measurement,setting,value
O=C(O)CCCCCCCC[Te]CCCCCCCC[131I],Distribution of radioactivity,[1],0.014 dose g-1
same,Distribution of radioactivity,[2],1.11 dose g-1
same,Distribution of radioactivity,[3],0.18 dose g-1
same,Distribution of radioactivity,[4],0.68 dose g-1
same,Distribution of radioactivity,[5],1.4 dose g-1
same,Distribution of radioactivity,[6],0.85 dose g-1
same,Distribution of radioactivity,[7],0.06 dose g-1
same,Distribution of radioactivity,[8],0.75 dose g-1
same,Distribution of radioactivity,[9],0.48 dose g-1
same,Distribution of radioactivity,[10],0.031 dose g-1
same,Distribution of radioactivity,[11],1.33 dose g-1
same,Distribution of radioactivity,[12],1.78 dose g-1
same,Distribution of radioactivity,[13],0.04 dose g-1
same,Distribution of radioactivity,[14],1.86 dose g-1
same,Distribution of radioactivity,[15],0.57 dose g-1
same,Distribution of radioactivity,[16],0.016 dose g-1
same,Distribution of radioactivity,[17],1.14 dose g-1
same,Distribution of radioactivity,[18],0.08 dose g-1
same,Distribution of radioactivity,[19],0.54 dose g-1
same,Distribution of radioactivity,[20],184 dose g-1
same,Distribution of radioactivity,[21],203 dose g-1
same,Distribution of radioactivity,[22],0.88 dose g-1
same,Distribution of radioactivity,[23],0.08 dose g-1
same,Distribution of radioactivity,[24],1.28 dose g-1
same,Distribution of radioactivity,[25],0.72 dose g-1
same,Distribution of radioactivity,[26],0.02 dose g-1
same,Distribution of radioactivity,[27],6.27 dose g-1
same,Distribution of radioactivity,[28],41.9 dose g-1
same,Distribution of radioactivity,[29],226 dose g-1
same,Distribution of radioactivity,[30],74.7 dose g-1
same,Distribution of radioactivity,[31],0.016 dose g-1
same,Distribution of radioactivity,[32],0.11 dose g-1
